UPR CHOP act – activators of apoptotic CHOP UPR arm, primary screen, cell-based, CHO-CHOP luciferase reporter, luminescence, uHTS. activation, % at 10 µM. hit rate 0.34% among 330,000. UPR activation; percent of tunicamycin response over DMSO baseline;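 active = at 10 µM dose, activation of 40% or more, normalized to positive control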
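System: CHO-CHOP luciferase reporter cell line | Buffer or medium: F12 medium containing 10% fetal bovine serum | Doses: One dose, 10 µM in 0.5% DMSO | Times: 6 h compound exposure at 37 °C after overnight seeding | Signal: Luciferase luminescence | Read-out: % activation vs tunicamycin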
UPR XBP1 act – activators of adaptive XBP1 UPR arm, primary screen, cell-based, CHO-XBP1 luciferase reporter, luminescence, uHTS | hit rate 0.33% among 330,000 | IRE1-XBP1 UPR activation; percent of tunicamycin response, DMSO as zero | AID 463104, 2010 | activation, % at 20 µM;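 active = versus positive control, 20 µM dose yields 30% or more activation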
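Material: CHO cell line with stable XBP1 luciferase reporter; buffer or medium: F12 medium containing 10% fetal bovine serum; compound: single point, 20 µM final compound, 1% DMSO; incubation: 6 h treatment, 37 °C; measured by: glow luminescence from Steady-Glo reagent; evaluation: activation, % of tunicamycin; control set: tunicamycin high, DMSO low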
TLR9-MyD88 block – inhibitors of TLR9-MyD88 association in cells, primary screen, cell-based, CHO, BLA complementation, fluorescence. inhibition, % at 4.98 µM. AID 504734, 2011. hit rate 0.21% among 340,000. Toll-like receptor 9 (Homo sapiens) + Myeloid differentiation primary response protein …. CCF4 FRET ratio;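 active = inhibition above the mean over all tested compounds plus 3 SD, cut at about 21% in these data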
CHOP inh – inhibitors of CHOP promoter induction, primary screen, cell-based, unfolded protein response, luciferase reporter | CHO-K1 CHOP-promoter luciferase, tunicamycin-induced, 15-18 h | AID 2732, 2010 | hit rate 3.8% among 220,000 | inhibition, % at 10 µM;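 active = compounds that reduced the stress-induced luciferase reporter signal by more than about 70% of percent inhibition, limit read from the data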
NOD2 RIPK2 PPI – NOD2-RIPK2 binding disruptors in cells, primary screen, fluorescence, CHO cells, BLA complementation | AID 624267, 2012 | inhibition, % at 4.98 µM | CCF4 ratio | hit rate 0.38% among 360,000; in the data active = inhibition above about 21%
TLR4 MyD88 comp – inhibitors of TLR4-MyD88 association in cells, primary screen, cell-based, HeLa CL3-4, BLA complementation, FRET ratio; AID 861, 2007; Toll-like receptor 4 (Homo sapiens) + Myeloid differentiation primary response protein …; HeLa CL3-4 TLR4/MyD88 BLA complementation; hit rate 0.18% among 200,000; inhibition, % at 8.4 µM; in the data active = inhibition above about 25%
TLR9-MyD88 conf – TLR9-MyD88 association inhibitors, retest, confirmation, cell-based, CHO, BLA complementation, fluorescence, triplicate | shares compounds with TLR9-MyD88 block | CCF4 FRET ratio | inhibition, % at 4.98 µM | hit rate 51% among 680 | AID 540250, 2011;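 active = mean inhibition across three repeats above about 21% taken from the earlier screen, limit read from the data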;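 also: blue over green emission ratio reports constitutive TLR9 MyD88 association via BLA complementation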
Target sequence (Q9NR96 whole entry, looked up): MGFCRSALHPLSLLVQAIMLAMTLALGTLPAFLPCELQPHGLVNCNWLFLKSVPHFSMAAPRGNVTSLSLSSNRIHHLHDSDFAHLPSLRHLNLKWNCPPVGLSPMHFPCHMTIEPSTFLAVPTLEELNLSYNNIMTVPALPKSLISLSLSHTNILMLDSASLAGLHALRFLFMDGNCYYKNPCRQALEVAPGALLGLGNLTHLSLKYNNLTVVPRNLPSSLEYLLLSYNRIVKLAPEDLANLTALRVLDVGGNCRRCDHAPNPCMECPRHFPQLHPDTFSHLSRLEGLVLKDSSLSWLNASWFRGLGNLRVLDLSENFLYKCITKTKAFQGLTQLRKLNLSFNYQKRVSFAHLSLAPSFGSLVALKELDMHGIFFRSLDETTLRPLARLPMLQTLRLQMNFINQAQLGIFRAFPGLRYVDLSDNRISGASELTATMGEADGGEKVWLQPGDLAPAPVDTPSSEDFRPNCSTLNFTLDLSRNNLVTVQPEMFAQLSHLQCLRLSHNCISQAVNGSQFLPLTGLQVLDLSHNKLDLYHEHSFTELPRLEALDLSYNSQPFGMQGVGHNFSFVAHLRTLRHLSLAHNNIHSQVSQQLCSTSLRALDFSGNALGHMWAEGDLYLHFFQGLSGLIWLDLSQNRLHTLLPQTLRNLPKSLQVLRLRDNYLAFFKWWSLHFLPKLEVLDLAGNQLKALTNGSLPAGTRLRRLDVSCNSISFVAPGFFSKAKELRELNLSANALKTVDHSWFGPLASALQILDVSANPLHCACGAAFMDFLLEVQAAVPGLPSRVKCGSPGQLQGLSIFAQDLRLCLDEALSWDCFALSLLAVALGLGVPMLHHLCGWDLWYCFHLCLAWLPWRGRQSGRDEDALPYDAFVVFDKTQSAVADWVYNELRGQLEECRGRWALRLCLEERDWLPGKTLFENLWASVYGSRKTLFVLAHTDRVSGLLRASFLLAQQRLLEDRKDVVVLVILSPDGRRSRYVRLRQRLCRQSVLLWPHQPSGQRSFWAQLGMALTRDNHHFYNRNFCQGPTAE
BLA counter-1 – beta-lactamase reporter inhibitors in CHO cells, artefact control for TLR9-MyD88 binding inhibitor project, cell-based, fluorescence; shares compounds with TLR9-MyD88 block; CHO-BLA cells, CCF4 FRET ratio, BLA reporter; inhibition, % at 4.98 µM; hit rate 7% among 680;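 active = mean inhibition above a 50% cutoff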;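 also: counterscreen of TLR9-MyD88 hits on CMV-driven BLA in CHO-K1 cells; higher means less blue over green ratio so more BLA blockade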
TLR9 CHO cytotox – CHO cell viability loss – luminescence, single concentration, cytotoxicity control for TLR9-MyD88 binding inhibitor project; shares compounds with TLR9-MyD88 block; TLR9-MyD88 CHO cells cytotoxicity; inhibition, % at 4.98 µM; hit rate 39% among 680; AID 588336, 2011; in the data active = inhibition above about 11%
NOD2-RIPK2 conf – NOD2-RIPK2 binding disruptors, retest, confirmation, fluorescence, CHO cells, BLA complementation, triplicate. hit rate 70% among 1,200. inhibition, % at 4.98 µM. shares compounds with NOD2 RIPK2 PPI. CCF4 FRET;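 active = mean inhibition across replicates above a set limit taken from the earlier primary screen, cut at about 21% in these data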
BLA counter-2 – NOD2-RIPK2 counterscreen BLA reporter activity; CHO BLA reporter, CCF4 FRET ratio; AID 624371; shares compounds with NOD2 RIPK2 PPI; inhibition, % at 4.98 µM; hit rate 57% among 1,200;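 active = mean inhibition above the low-control mean inhibition plus three low-control SD, cut at about 11% in these data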
Numbers stand for hits; . = inactive; / = no result shown; ! = repeats disagree. This is one part of a sample in which hits are shown more often than they occur.

SMILES	UPR CHOP act	UPR XBP1 act	TLR9-MyD88 block	CHOP inh	NOD2 RIPK2 PPI	TLR4 MyD88 comp	TLR9-MyD88 conf	BLA counter-1	TLR9 CHO cytotox	NOD2-RIPK2 conf	BLA counter-2
Cc1cccc(N/C(N)=N/c2nc(C(F)(F)F)cc(C(F)(F)F)n2)c1	.	.	.	.	.	.	/	/	/	/	/
O=c1c2cc(F)ccc2sn1-c1ccccc1	.	.	39.9	/	48.4	/	35.9	.	97.1	50.2	12.1
COc1ccc([C@@H]2C[C@H]3[C@@H](CN2S(=O)(=O)c2ccccc2)C(=O)C[C@@H](c2cccc(Cl)c2)N3S(=O)(=O)c2ccc(C)cc2)cc1	/	/	/	/	.	/	/	/	/	/	/
CCCCNC(=O)C[C@@H]1C[C@@]2(C(=O)OC)CCCCC=C2N(CCC2=CCCCC2)C1=O	/	/	/	/	.	/	/	/	/	/	/
CCOC(=O)C1CCN(S(=O)(=O)c2c(Cl)ccc3nonc23)CC1	.	.	42.6	/	81.7	/	39.3	.	81.3	78.1	14.7
N#Cc1c(SCC(=O)O)nc(-c2ccccc2)c2c1CCCC2	.	.	.	.	.	.	/	/	/	/	/
CC(=O)Nc1ccc2c(=O)n(-c3ccccc3)sc2c1	/	/	27.7	/	31.2	/	25.0	.	92.2	39.7	10.6
CC(=O)Oc1ccc(N(C(C)=O)S(=O)(=O)c2ccc3ccccc3c2)cc1	.	.	.	/	.	/	/	/	/	/	/
Cn1c(N)c(C(=O)COC(=O)/C=C/c2ccccc2)c(=O)n(C)c1=O	.	.	.	/	.	/	/	/	/	/	/
CCN=C1SC(CC(=O)Nc2ccc(N3CCOCC3)cc2)C(=O)N1CC (centres undefined)	.	.	.	.	.	.	/	/	/	/	/
Nc1c(Cl)cc(-c2[nH]c3cc(C(=O)NCCO)ccc3c(=O)c2O)cc1Cl	.	.	21.4	/	28.3	/	.	.	.	34.7	38.0
CCC/C(C#Cc1ccc(N(C)C)cc1)=C1/c2ccccc2C(=O)N1c1ccccc1	.	.	28.7	/	40.3	/	55.9	56.5	.	49.2	60.3
COc1cc2ccc(=O)oc2c(O[C@@H]2O[C@H](CO)[C@@H](O)[C@H](O)[C@H]2O)c1O	.	.	39.6	/	45.3	/	24.3!	.	.	48.7	59.2
O=[N+]([O-])c1ccc(N(c2ccccc2)c2ccccc2)cc1	.	.	38.7	.	58.2	.	32.5	.	.	61.5	61.3
CCCCNc1ccc2c3c(cccc13)C(=O)N(CCCC)C2=O	/	/	67.1	.	63.3	/	50.0	.	11.3	77.0	78.7
Cc1ccsc1CN(C)CC(=O)Nc1cccc(S(=O)(=O)N(C)c2ccccc2)c1	.	.	.	/	.	/	/	/	/	/	/
O=C(CC[C@H]1O[C@@H](n2cnc3c(NC(=O)c4ccccc4)ncnc32)[C@H](O)[C@@H]1O)NCc1ccc(OC(F)(F)F)cc1	/	/	/	/	.	/	/	/	/	/	/
Cc1sc2ncn(CC(=O)N3CCN(c4ccc(F)cc4)CC3)c(=O)c2c1S(=O)(=O)N1CCOCC1	.	.	.	/	.	/	/	/	/	/	/
CCOC(=O)/C(C#N)=C/c1cc2cc(C)c(C)cc2nc1Cl	.	.	.	.	.	/	/	/	/	/	/
COc1cc(/C=C/C(O)=C/C(=O)/C=C/c2ccc(O)cc2)ccc1O	.	.	34.2	/	49.2	/	25.4	.	.	57.2	56.5
CCOC(=O)CC(=O)CSc1n[nH]c(=O)[nH]c1=O	.	.	.	.	.	/	/	/	/	/	/
Cc1ccc(SC[C@H](C)CN2CCC(NC(=O)OCc3ccccc3)CCC2=O)cc1 (some centres undefined)	/	/	/	/	.	/	/	/	/	/	/
O=C1C=CC2(C=C1)O[C@H](Cc1ccccc1)[C@@H](Cc1ccccc1)O2	/	/	26.0	/	88.6	/	38.7	.	99.4	91.4	29.2
Cc1ccccc1-n1sc2cc(F)ccc2c1=O	.	.	36.0	.	33.7	.	21.3	.	100.4	47.0	18.7
CCn1c(C)cc(/C=C2/NC(=O)N(CC(=O)Nc3cccc(C)c3)C2=O)c1C	/	/	.	.	.	.	/	/	/	/	/
SMILES	UPR CHOP act	UPR XBP1 act	TLR9-MyD88 block	CHOP inh	NOD2 RIPK2 PPI	TLR4 MyD88 comp	TLR9-MyD88 conf	BLA counter-1	TLR9 CHO cytotox	NOD2-RIPK2 conf	BLA counter-2
COc1ccc2nc(C)cc(N/N=C/c3ccc(F)cc3)c2c1	.	.	23.1	/	49.4	/	26.3	.	18.6	67.4	68.5
COc1ccc(C)cc1N1CC(C(=O)Nc2cccc(C(=O)NC3CC3)c2)CC1=O (centres undefined)	/	/	.	/	.	/	/	/	/	/	/
O=C1C(SCCO)=C(SCCO)C(=O)c2ccccc21	.	.	64.5	.	83.9	/	84.3	.	98.7	92.3	33.7
OC(c1cccc(Cl)c1)c1nc(-c2csc3ccccc23)cs1 (centres undefined)	/	/	/	/	.	/	/	/	/	/	/
CCN1C(=O)c2cccc3c(N)ccc(c23)C1=O	.	.	24.8	/	27.1	/	.	.	.	34.6	35.4
CCn1nc(C)cc1-c1nnc(Sc2ncc([N+](=O)[O-])s2)n1C	.	.	28.7	/	78.2	/	42.1	.	100.5	85.1	19.1
Cn1c(O)c(/C=N/NC(=O)c2cc3ccccc3cc2O)c2ccccc21	.	.	31	/	.	/	23	.	25	/	/
COc1cc(C2CC(c3c(C)cc(C)[nH]c3=O)=NN2c2ccccc2F)cc(OC)c1OC (centres undefined)	.	.	22.9	/	40.9	/	.	.	.	34.9	46.9
O=C(COC(=O)c1cccc(Br)c1)Nc1ccc2[nH]c(=O)[nH]c2c1	.	.	21	/	.	/	.	.	.	/	/
CCOC(=O)n1c(=O)n(Cc2c(Cl)cccc2Cl)c2ccccc21	.	.	23.6	72.7	22.9	.	.	.	.	28.9	27.4
CCn1c(=O)c([N+](=O)[O-])c(Cl)c2ccccc21	.	.	44.2	107.6	88.2	.	61.8	.	96.5	96.0	22.4
CCc1cc2c(=O)nc3n(c2s1)Cc1ccccc1/C3=C(/O)c1ccc(F)cc1	.	.	23.2	.	23.5	.	.	.	.	.	.

Source: PubChem BioAssay (several laboratories)
